Test results from ChEMBL document CHEMBL3091378, “Design, synthesis and biological evaluation of α-substituted isonipecotic acid benzothiazole analogues as potent bacterial type II topoisomerase inhibitors” (Bioorg Med Chem Lett, 2013).
Converted amounts (≈) assume the structure as drawn. The source made the active and inactive calls. No cut-off for these calls is given here.

Columns and labels:
[1] = tested on: Enterococcus faecalis; assay: Antibacterial activity against Enterococcus faecalis ATCC 29212 assessed as growth inhibition after 16 to 20 hrs by broth microdilution method; type: functional
In short: (§1)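 Broth microdilution susceptibility testing following the CLSI M7-A7 standard; MIC determined.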

[2] = target: DNA gyrase (Staphylococcus aureus, UniProt P0A0K8+P20831); assay: Inhibition of Staphylococcus aureus DNA gyrase ATPase subunit GyrA2/GyrB2 after 60 mins by malachite green staining assay; type: protein-complex assay
In short: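 S. aureus gyrase A2B2, 10 nM, with 0.08 mg/mL DNA in 40 mM HEPES pH 7.6, 10 mM Mg acetate, 0.5 M K glutamate, 0.01 mg/mL BSA, 2 mM DTT, 5% DMSO. Reaction started with 1 mM ATP and run 60 min at 30 °C. Malachite green absorbance read at 600 nm. IC50 derived using no-compound and no-enzyme controls.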

[3] = Solubility of the compound in PBS at pH 7.4 after 24 hrs by turbidimetric analysis; type: physicochemical
In short: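 Doubling dilutions in DMSO diluted 20-fold into 100 mM PBS pH 7.4, equilibrated 24 h at room temperature, absorbance read at 620 nm. Value is the highest concentration with no measurable precipitate.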

[4] = tested on: Haemophilus influenzae; assay: Antibacterial activity against Haemophilus influenzae ATCC 49247 assessed as growth inhibition after 16 to 20 hrs by broth microdilution method; type: functional; in short: as §1
[5] = tested on: Streptococcus pyogenes; assay: Antibacterial activity against Streptococcus pyogenes ATCC 51339 assessed as growth inhibition after 16 to 20 hrs by broth microdilution method; type: functional; in short: as §1
[6] = tested on: Staphylococcus aureus; assay: Antibacterial activity against Staphylococcus aureus ATCC 29213 assessed as growth inhibition after 16 to 20 hrs by broth microdilution method; type: functional; in short: as §1
[7] = Inhibition of Escherichia coli DNA gyrase ATPase subunit A2B2 after 60 mins by malachite green staining assay
In short: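 E. coli gyrase A2B2, 10 nM, with 0.08 mg/mL DNA in 35 mM Tris pH 7.5, 24 mM KCl, 2 mM MgCl2, 6.5% glycerol, 0.1 mg/mL BSA, 2 mM DTT, 5% DMSO. Started with 1 mM ATP, 30 °C for 60 min. Phosphate read with malachite green at 600 nm after 5 min. IC50 taken against no-compound and no-enzyme controls.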

[8] = Plasma protein binding in rat; type: ADME, cell-free; details: read-out: PPB (converted)
[9] = AUC in mouse at 3 mg/kg, iv; type: ADME, organism-based; set-up: dose 3 mg/kg, route intravenous; details: plasma
In short: (§2)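 Single 3 mg/kg dose given as an IV bolus by tail vein or by oral gavage, dose volume 5 mL/kg. Rats were bled by jugular vein catheter. Anaesthetised mice were bled from the retro-orbital plexus. Plasma was extracted into methanol and drug measured by LC/MS/MS. Cmax (oral), AUC and clearance (IV) and bioavailability were calculated from plasma concentrations.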

[10] = target: Topoisomerase IV (Staphylococcus aureus, UniProt P0C1S7+P0C1U9); assay: Inhibition of Staphylococcus aureus DNA topoisomerase 4 subunit ParC2/ParE2 after 60 mins by malachite green staining assay; type: protein-complex assay
In short: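 S. aureus topo IV C2E2, 25 nM, with 0.01 mg/mL DNA in 50 mM Tris-HCl pH 7.5, 5 mM MgCl2, 0.35 M K glutamate, 0.05 mg/mL BSA, 5 mM DTT, 1% DMSO. ATP added at 1 mM to start, then 30 °C for 60 min. Malachite green read at 600 nm. IC50 calculated relative to no-compound and no-enzyme controls.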

[11] = Cmax in mouse at 3 mg/kg, po; type: ADME, organism-based; set-up: dose 3 mg/kg, route oral; details: in vivo; in short: as §2
[12] = Intrinsic clearance in mouse liver microsomes at 10 uM by LC-MS analysis; type: ADME, Microsome; details: read-out: CLH
In short: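 Compound at 10 μM, duplicate, 0.1% DMSO, with mouse liver microsomes at 1 mg/mL protein. Started with 1 mM NADPH and stopped at 0, 10, 30 and 60 min. Acetonitrile extracts analysed by LCMS. T1/2 taken from the slope of peak area over time, then converted to intrinsic clearance.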

[13] = tested on: Staphylococcus aureus; assay: Antibacterial activity against Staphylococcus aureus ATCC 29213 assessed as spontaneous mutant measuring frequency of resistance at 4 to 8 fold MIC relative to control; type: functional, organism-based
[14] = Oral bioavailability in mouse at 3 mg/kg; type: ADME, organism-based; details: in vivo; in short: as §2
[15] = Clearance in mouse at 3 mg/kg, iv; type: ADME, organism-based; set-up: dose 3 mg/kg, route intravenous; details: in vivo; in short: as §2
[16] = Clearance in rat at 3 mg/kg, iv; type: ADME, organism-based; set-up: dose 3 mg/kg, route intravenous; details: in vivo; in short: as §2
[17] = Cmax in rat at 3 mg/kg, po; type: ADME, organism-based; set-up: dose 3 mg/kg, route oral; details: in vivo; in short: as §2

Chain of DNA gyrase (P0A0K8 whole entry): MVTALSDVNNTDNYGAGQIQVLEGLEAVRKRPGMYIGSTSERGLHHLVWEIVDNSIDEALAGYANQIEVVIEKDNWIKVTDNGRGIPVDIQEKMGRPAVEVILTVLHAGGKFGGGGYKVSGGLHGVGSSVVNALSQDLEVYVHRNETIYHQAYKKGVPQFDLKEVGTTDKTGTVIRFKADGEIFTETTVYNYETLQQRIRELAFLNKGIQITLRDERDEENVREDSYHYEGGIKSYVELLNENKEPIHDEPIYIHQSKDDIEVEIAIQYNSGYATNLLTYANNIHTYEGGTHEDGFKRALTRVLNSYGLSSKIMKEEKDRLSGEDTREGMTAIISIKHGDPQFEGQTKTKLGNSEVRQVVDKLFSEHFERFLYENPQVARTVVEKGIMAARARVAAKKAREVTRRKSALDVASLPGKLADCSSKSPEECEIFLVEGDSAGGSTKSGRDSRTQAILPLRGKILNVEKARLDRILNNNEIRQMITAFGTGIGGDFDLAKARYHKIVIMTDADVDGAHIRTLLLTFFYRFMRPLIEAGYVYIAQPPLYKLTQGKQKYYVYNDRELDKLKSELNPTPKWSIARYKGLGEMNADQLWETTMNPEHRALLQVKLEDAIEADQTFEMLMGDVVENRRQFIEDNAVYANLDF
Chain of DNA gyrase (P20831 whole entry): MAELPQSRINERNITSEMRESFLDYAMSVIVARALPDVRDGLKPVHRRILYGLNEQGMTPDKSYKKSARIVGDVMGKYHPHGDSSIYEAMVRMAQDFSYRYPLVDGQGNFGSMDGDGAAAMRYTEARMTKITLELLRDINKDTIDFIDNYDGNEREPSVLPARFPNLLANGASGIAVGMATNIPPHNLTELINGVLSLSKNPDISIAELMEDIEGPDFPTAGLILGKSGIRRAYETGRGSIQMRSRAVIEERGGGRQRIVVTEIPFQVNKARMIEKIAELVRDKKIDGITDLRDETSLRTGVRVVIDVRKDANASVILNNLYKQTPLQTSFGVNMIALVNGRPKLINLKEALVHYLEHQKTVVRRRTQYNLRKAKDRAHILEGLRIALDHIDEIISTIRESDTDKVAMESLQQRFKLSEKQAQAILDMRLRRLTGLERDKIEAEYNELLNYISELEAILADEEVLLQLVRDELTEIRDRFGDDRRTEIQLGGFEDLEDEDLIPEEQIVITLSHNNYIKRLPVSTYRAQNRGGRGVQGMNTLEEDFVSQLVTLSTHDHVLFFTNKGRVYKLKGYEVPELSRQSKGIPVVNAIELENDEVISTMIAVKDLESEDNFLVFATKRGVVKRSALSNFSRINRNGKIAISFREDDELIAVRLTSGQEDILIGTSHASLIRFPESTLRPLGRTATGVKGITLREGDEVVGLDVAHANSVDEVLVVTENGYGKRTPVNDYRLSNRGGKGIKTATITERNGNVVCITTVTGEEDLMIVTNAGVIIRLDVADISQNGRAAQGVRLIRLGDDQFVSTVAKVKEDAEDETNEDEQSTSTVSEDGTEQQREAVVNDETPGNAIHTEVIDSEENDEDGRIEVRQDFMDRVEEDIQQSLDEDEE
Chain of Topoisomerase IV (P0C1U9 whole entry): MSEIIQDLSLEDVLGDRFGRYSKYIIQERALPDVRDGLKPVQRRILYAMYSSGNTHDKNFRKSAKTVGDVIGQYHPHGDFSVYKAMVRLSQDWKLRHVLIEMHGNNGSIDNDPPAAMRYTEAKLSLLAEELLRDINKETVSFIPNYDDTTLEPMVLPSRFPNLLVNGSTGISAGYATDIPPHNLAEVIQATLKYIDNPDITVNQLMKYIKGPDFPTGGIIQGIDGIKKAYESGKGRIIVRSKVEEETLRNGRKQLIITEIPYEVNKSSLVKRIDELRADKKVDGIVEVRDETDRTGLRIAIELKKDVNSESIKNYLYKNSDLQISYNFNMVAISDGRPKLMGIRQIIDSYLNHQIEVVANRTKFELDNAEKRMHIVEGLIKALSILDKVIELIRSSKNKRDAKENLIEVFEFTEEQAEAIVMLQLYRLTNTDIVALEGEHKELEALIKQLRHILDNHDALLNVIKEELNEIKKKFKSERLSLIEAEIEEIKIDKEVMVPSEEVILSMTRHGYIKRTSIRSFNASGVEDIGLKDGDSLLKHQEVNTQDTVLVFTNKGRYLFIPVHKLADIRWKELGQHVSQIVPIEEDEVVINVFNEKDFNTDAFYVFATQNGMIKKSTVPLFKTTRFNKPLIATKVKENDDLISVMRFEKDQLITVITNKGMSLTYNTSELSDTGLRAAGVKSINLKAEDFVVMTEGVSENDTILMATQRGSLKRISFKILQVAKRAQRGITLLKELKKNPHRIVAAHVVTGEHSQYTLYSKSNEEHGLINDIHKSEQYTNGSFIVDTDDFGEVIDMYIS
Chain of Topoisomerase IV (P0C1S7 whole entry): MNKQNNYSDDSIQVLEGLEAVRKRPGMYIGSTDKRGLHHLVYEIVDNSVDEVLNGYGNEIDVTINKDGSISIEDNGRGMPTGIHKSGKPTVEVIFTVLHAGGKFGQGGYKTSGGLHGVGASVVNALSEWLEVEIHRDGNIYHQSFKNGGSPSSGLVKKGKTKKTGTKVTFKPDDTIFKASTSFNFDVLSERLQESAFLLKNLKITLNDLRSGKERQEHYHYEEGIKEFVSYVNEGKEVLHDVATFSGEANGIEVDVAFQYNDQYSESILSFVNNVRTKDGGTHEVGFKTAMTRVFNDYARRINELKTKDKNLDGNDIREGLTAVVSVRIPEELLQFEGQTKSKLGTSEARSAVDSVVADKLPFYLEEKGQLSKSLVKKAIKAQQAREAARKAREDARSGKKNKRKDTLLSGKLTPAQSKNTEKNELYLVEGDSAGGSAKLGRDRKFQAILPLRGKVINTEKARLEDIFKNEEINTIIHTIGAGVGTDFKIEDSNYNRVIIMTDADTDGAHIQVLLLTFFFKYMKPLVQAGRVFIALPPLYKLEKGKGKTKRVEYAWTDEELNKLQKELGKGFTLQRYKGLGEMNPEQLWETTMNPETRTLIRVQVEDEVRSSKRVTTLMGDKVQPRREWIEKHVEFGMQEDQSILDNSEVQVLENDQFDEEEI

Compound | MIC [1] [µg/mL] | IC50 [2] [nM] | solubility kinetic at 24 h [3] [µg/mL] | MIC [4] [µg/mL] | MIC [5] [µg/mL] | MIC [6] [µg/mL] | IC50 [7] [µg/mL] | fraction unbound [8] | AUC [9] [ng·h/mL] | IC50 [10] [nM] | Cmax [11] [ng/mL] | CLint scaled at 10 µM [12] [mL/min/kg] | Activity [13] | bioavailability [14] [%] | clearance [15] [mL/min/kg] | clearance [16] [mL/min/kg] | Cmax [17] [ng/mL]
CCNC(=O)Nc1nc2cc(-c3ccc(C(=O)O)nc3)cc(-c3ccccn3)c2s1 | 0.12 (≈ 0.286 µM) | 2.38 | 50 (≈ 119 µM) | – | – | – | – | – | – | – | – | – | – | – | – | – | –
CCNC(=O)Nc1nc2cc(-c3cnc(N4CCC(C(=O)O)(C(F)(F)F)CC4)nc3)cc(-c3ccccn3)c2s1 | 0.25 (≈ 0.437 µM) | 28 | > 800 | 16 (≈ 28 µM) | 0.25 (≈ 0.437 µM) | 2 (≈ 3.5 µM) | – | – | – | – | – | – | – | – | – | – | –
CCNC(=O)Nc1nc2cc(-c3cnc(N4CCC(C)(C(=O)O)C4)nc3)cc(-c3ccccn3)c2s1 (stereo not given) | – | 79.4 | > 800 | 4 (≈ 7.94 µM) | 0.5 (≈ 0.993 µM) | 2 (≈ 3.97 µM) | – | – | – | – | – | – | – | – | – | – | –
CCNC(=O)Nc1nc2cc(-c3cnc(N4CCC(O)(C(=O)O)CC4)nc3)cc(-c3ccccn3)c2s1 | 0.5 (≈ 0.962 µM) | – | 100 (≈ 192 µM) | 8 (≈ 15.4 µM) | 0.12 (≈ 0.231 µM) | 8 (≈ 15.4 µM) | 0.003 (≈ 0.00577 µM) | – | – | – | – | – | – | – | – | – | –
CCNC(=O)Nc1nc2cc(-c3cncc(N4CCC(C)(C(=O)O)CC4)c3)cc(-c3ccccn3)c2s1 | 0.06 (≈ 0.116 µM) | 29 | > 800 | 4 (≈ 7.74 µM) | 0.06 (≈ 0.116 µM) | 1 (≈ 1.94 µM) | – | – | – | – | – | – | – | – | – | – | –
CCNC(=O)Nc1nc2cc(-c3cnc(N4CCCC4(C)C(=O)O)nc3)cc(-c3ccccn3)c2s1 (stereo not given) | 0.25 (≈ 0.496 µM) | 9.93 | > 800 | 1 (≈ 1.99 µM) | 0.06 (≈ 0.119 µM) | 0.5 (≈ 0.993 µM) | – | – | – | – | – | – | – | – | – | – | –
CCNC(=O)Nc1nc2cc(-c3cnc(N4CCC(C(=O)O)CC4)nc3)cc(-c3ccccn3)c2s1 | 0.015 (≈ 0.0298 µM) | 19.9 | > 800 | 2 (≈ 3.97 µM) | 0.03 (≈ 0.0596 µM) | 0.12 (≈ 0.238 µM) | – | 0.007 | 900 | 23.8 | 70 | < 5.8 | inactive | 8 | 55 | – | –
CCNC(=O)Nc1nc2cc(-c3cnc(N4CCC(C)(C(=O)O)CC4)nc3)cc(-c3ccccn3)c2s1 | 0.015 (≈ 0.029 µM) | 15.5 | > 800 | 2 (≈ 3.86 µM) | 0.06 (≈ 0.116 µM) | 0.12 (≈ 0.232 µM) | – | 0.007 | – | 15.5 | – | < 5.8 | inactive | – | – | 2.8 | 1800
CCNC(=O)Nc1nc2cc(-c3cnc(N4CCC(C(=O)O)(c5ccccc5)CC4)nc3)cc(-c3ccccn3)c2s1 | 0.06 (≈ 0.104 µM) | – | 12.5 (≈ 21.6 µM) | > 16 | 0.5 (≈ 0.863 µM) | 0.5 (≈ 0.863 µM) | 0.013 (≈ 0.0224 µM) | – | – | – | – | < 5.8 | – | – | – | – | –
